Laboratory results as given in ChEMBL document CHEMBL3877257, “New isoxazolidinone and 3,4-dehydro-β-proline derivatives as antibacterial agents and MAO-inhibitors: A complex balance between two activities” (Eur J Med Chem, 2016).
In brackets after ≈: the same amount, converted by molar mass.

Assays:
Staphylococcus aureus [1] = assay: Antibacterial activity against Staphylococcus aureus ATCC 29213 after 18 to 24 hrs by broth microdilution method; type: functional
Method in brief: (§1)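 Broth microdilution per CLSI: serial 2-fold dilutions in Mueller-Hinton broth, compounds dissolved in DMSO; equal volume of inoculum at 1x10^6 CFU/mL added to each well; 37 C for 18-24 h. MIC = lowest concentration with no visible turbidity. Clinical S. aureus strains (MRSA and MSSA) were 12 recent isolates with characterized susceptibility.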

Enterococcus faecalis = assay: Antibacterial activity against Enterococcus faecalis ATCC 29212 after 18 to 24 hrs by broth microdilution method; type: functional; method in brief: as §1
[2] = Cytotoxicity against human HepG2 cells assessed as cell viability at 100 ug/mL after 24 hrs by prestoblue assay; type: toxicity, cell-based; conditions: read-out: Activity
Method in brief: (§2)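 HepG2 grown in DMEM with 10% heat-inactivated FBS on collagen; seeded at 45,000 cells/cm2, treated two days later for 24 h across 10-100 µg/mL. Viability read with resazurin-based PrestoBlue, 1 h at 37°C, absorbance 570 nm (reference 600 nm). Mean ± SEM, three experiments in triplicate, Student's t test.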

HepG2 [3] = assay: Inhibition of MAO activity in human HepG2 cells at 10 ug/mL after 24 hrs by spectrophotometric method; type: cell-based
Method in brief: (§3)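 HepG2 on collagen, seeded at 45,000 cells/cm2, dosed two days later at 10-100 µg/mL for 24 h. Lysate MAO was measured by Amplex Red/HRP H2O2 detection, 30 min at room temperature, absorbance 570 nm. Mean ± SEM of three experiments in triplicate.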

HepG2 [4] = assay: Inhibition of MAO activity in human HepG2 cells at 100 ug/mL after 24 hrs by spectrophotometric method; type: cell-based; method in brief: as §3
Staphylococcus aureus [5] = assay: Antibacterial activity against Staphylococcus aureus clinical isolate after 18 to 24 hrs by broth microdilution method; type: functional; method in brief: as §1
[6] = Cytotoxicity against human HepG2 cells assessed as decrease in cell viability at 10 ug/mL after 24 hrs by prestoblue assay; type: toxicity, cell-based; conditions: hepg2, 24 h; method in brief: as §2

SMILES | MIC (Staphylococcus aureus [1]) [µg/mL] | MIC (Enterococcus faecalis) [µg/mL] | MIC (Staphylococcus aureus [5]) [µg/mL] | MIC50 (Staphylococcus aureus [5]) [µg/mL] | MIC90 (Staphylococcus aureus [5]) [µg/mL] | viability at 24 h, 100 ug/mL [2] [%] | inhibition (HepG2 [3]) [%] | inhibition (HepG2 [4]) [%] | Activity [6]
CCNC(=O)C1C(=O)ON(C(=O)c2ccc(N3CCOCC3)c(F)c2)C1C(C)C (stereo not drawn) | > 128 | > 128 | > 128 | > 128 | > 128 | 10 | 25 | 45 | Non-Toxic
CCNC(=O)C1C(=O)ON(C(=O)c2ccc(N3CCOCC3)c(F)c2)C1C1CCCCC1 (stereo not drawn) | > 128 | > 128 | 32 to 128 (≈ 71.5 to 286 µM) | 64 (≈ 143 µM) | > 128 | 10 | 25 | 45 | Non-Toxic
CC(=O)NC[C@H]1CN(c2ccc(N3CCOCC3)c(F)c2)C(=O)O1 [LINEZOLID] | – | – | 1 to 4 (≈ 2.96 to 11.9 µM) | 2 (≈ 5.93 µM) | 2 (≈ 5.93 µM) | – | – | 15 | –

Further lines, with some results ahead:

MIC (Staphylococcus aureus [1]) [µg/mL] | MIC (Enterococcus faecalis) [µg/mL] | MIC (Staphylococcus aureus [5]) [µg/mL] | MIC50 (Staphylococcus aureus [5]) [µg/mL] | MIC90 (Staphylococcus aureus [5]) [µg/mL] | SMILES | viability at 24 h, 100 ug/mL [2] [%] | inhibition (HepG2 [3]) [%] | inhibition (HepG2 [4]) [%] | Activity [6]
> 128 | > 128 | > 128 | > 128 | > 128 | CCNC(=O)C1=CCN(C(=O)c2ccc(N3CCOCC3)c(F)c2)[C@@H]1C(C)C | 10 | – | – | Non-Toxic
> 128 | > 128 | > 128 | > 128 | > 128 | CCNC(=O)C1=CCN(C(=O)c2ccc(N3CCOCC3)c(F)c2)[C@H]1C(C)C | 20 | 25 | 45 | Non-Toxic
